Assay [1] is described as follows: nonspecific flux increase, KCNQ1-free cells – parental CHO cells, counter-screen for KCNQ1 potentiator project (AID 493006). As to conditions: parental CHO-K1 cells, FluxOR thallium flux, at 10 µM; active compounds read high. In outline:
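Assay system: Untransfected host CHO-K1 cells with FluxOR thallium dye | Probe or stimulus: Potassium/thallium depolarization pulse | Schedule: Overnight 37 °C plating, 90 min RT dye, 20 min compound | Detection: Kinetic thallium-flux fluorescence | Read-out: Max-minus-min fluorescence over baseline, percent of buffer-to-R-L3 span | Benchmarks: Low control buffer, high control R-L3 activator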
A general note: A counterscreen serves to expose hits that act by an unwanted route or on another target.

For assay [2], the target named is Potassium voltage-gated channel subfamily KQT member 1 (Homo sapiens) (UniProt P51787). Nature of the assay: enhancement of KCNQ1 channel thallium flux – FluxOR thallium flux, CHO cells, duplicates, confirmation (AID 493007;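 active means potentiation averaged over duplicate wells exceeding buffer-only control mean by more than 3 SD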;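 on outcome: cells depolarized by a potassium plus thallium sulfate stimulus after compound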). Particulars: KCNQ1 cell line, FluxOR thallium flux fluorescence, at 10 µM; active compounds read high, % of reference activator effect, buffer zero. The essentials:
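Material: KCNQ1-expressing CHO cell line; Incubation: FluxOR dye loading 90 min, compound exposure 20 min, room temperature; Detection: FluxOR Tl+ flux fluorescence, 10 s baseline plus 110 s recording; Read-out: percent activation between buffer and R-L3 responses; Control set: buffer-only wells as 0% and R-L3 activator as 100%; Replication: duplicate wells per compound.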

The target in assay [3] is Potassium voltage-gated channel subfamily KQT member 2 (Rattus norvegicus) (UniProt O88943). In words: KCNQ2 thallium flux enhancement – KCNQ2-CHO-K1 cells, selectivity assay for KCNQ1 potentiator project (AID 493009;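 active means mean duplicate potentiation above the buffer control mean plus 5 SD of buffer wells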;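 further: assay conditions were tuned for KCNQ1 rather than KCNQ2 modulators; signal is max minus min fluorescence divided by baseline after thallium stimulus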). Particulars: FluxOR thallium flux fluorescence, at 10 µM; active compounds read high, scaled: buffer 0, activator control 100.
Sequence of Potassium voltage-gated channel subfamily KQT member 2 (Rattus norvegicus) (O88943 whole entry, looked up): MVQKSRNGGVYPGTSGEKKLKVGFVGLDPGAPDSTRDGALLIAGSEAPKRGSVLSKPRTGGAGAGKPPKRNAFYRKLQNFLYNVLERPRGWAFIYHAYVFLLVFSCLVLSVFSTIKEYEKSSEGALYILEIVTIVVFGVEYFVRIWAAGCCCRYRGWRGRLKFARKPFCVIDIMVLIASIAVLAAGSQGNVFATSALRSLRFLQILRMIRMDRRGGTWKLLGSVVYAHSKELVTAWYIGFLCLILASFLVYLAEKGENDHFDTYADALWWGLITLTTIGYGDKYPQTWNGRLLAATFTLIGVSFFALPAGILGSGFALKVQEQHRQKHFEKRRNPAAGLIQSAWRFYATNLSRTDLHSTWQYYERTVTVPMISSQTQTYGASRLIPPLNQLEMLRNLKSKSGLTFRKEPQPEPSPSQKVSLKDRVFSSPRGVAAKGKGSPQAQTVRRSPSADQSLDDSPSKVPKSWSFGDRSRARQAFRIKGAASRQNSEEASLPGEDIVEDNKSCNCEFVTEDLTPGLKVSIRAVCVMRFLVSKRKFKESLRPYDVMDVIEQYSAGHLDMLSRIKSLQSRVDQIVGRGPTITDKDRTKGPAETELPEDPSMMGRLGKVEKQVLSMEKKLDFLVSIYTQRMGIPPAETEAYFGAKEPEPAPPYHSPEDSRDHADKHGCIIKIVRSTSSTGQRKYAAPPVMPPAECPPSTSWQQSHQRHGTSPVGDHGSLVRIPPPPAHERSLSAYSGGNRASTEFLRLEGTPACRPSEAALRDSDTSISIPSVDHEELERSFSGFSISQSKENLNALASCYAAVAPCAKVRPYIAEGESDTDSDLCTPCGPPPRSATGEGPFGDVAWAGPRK
The target of assay [4] is Potassium voltage-gated channel subfamily KQT member 1 (Homo sapiens) (UniProt P51787). Nature of the assay: KCNQ1 activators by electrophysiology – IonWorks patch clamp, KCNQ1-CHO cells, orthogonal assay for KCNQ1 potentiator project, confirmation (AID 493184;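 active means current rise at least 3 SD above the untreated control mean in each of two repeat wells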). Particulars: automated patch clamp current, at 10 µM; active compounds read high. In outline: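 assay system = KCNQ1-expressing CHO cells | medium = external bath solution at pH 7.4 | probe or stimulus = 2,000 ms depolarization, -90 to +40 mV | compound dosing = 10 µM final, single point | measured by = automated voltage clamp, amphotericin B perforated patch | measure = percent current increase versus pre-compound level | replication = duplicates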
Sequence of Potassium voltage-gated channel subfamily KQT member 1 (Homo sapiens) (P51787 whole entry, looked up): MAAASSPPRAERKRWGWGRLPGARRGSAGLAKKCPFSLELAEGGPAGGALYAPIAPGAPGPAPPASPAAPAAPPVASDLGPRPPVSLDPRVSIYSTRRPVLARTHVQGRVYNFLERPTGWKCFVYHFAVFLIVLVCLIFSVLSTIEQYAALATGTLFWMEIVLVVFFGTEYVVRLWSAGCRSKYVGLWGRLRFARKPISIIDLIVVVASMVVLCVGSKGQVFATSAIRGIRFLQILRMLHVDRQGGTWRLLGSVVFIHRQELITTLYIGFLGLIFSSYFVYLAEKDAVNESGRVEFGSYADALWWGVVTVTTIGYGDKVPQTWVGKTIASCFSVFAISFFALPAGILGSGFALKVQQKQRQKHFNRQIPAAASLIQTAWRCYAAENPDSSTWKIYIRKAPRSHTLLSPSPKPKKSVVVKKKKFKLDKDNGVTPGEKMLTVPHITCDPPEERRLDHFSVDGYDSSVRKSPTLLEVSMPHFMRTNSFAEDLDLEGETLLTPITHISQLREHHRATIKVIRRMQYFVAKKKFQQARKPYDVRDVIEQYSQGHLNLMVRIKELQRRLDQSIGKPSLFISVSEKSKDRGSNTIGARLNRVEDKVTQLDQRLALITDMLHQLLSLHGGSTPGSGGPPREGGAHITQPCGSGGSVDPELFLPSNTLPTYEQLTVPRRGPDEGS

Assay [5] addresses Potassium voltage-gated channel subfamily E member 1 (Homo sapiens) + Potassium voltage-gated channel subfamily KQT member 1 (Homo sapiens) (UniProt P15382+P51787). Nature of the assay: KCNQ1-E1 channel activation – thallium flux, CHO-K1 KCNQ1/E1 cells, selectivity assay for KCNQ1 potentiator project, confirmation (AID 493186;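 active means mean duplicate activation above the buffer control mean plus 5 SD of those controls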). As to conditions: FluxOR thallium flux, at 10 µM; active compounds read high. The essentials: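 Test system – CHO-K1 cells with KCNQ1/E1 · Measured by – FluxOR Tl+ flux fluorescence, kinetic read · Controls – buffer low control, R-L3 high control · Times – dye 90 min, compound 20 min, room temperature · Replication – duplicate wells per compound · Doses – one test concentration · Evaluation – fluorescence rise relative to baseline, as percent of R-L3 response above buffer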

Consider 30 molecules from PubChem BioAssay.

Structures are written as SMILES. The source made the active and inactive calls.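 How the source made its calls, unless noted: active means duplicate-averaged activation above buffer control mean plus 5 SD of those controls; inactive means the rest.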

Sequence of Potassium voltage-gated channel subfamily E member 1 (Homo sapiens) + Potassium voltage-gated channel subfamily KQT member 1 (Homo sapiens) (P51787 whole entry, looked up): as the sequence (P51787 whole entry, looked up) above

Take `O=C(N/N=C/c1ccc2cccc(OCc3ccccc3)c2n1)c1ccc(Br)cc1`: the result in assay [1], in assay [3], in assay [4] and in assay [5] was inactive. The potentiation in assay [2] is 23% (active).

With `NS(=O)(=O)c1ccc(Sc2ccc3c(c2)CCC3)nc1`, the result in assay [1], in assay [3], in assay [4] and in assay [5] was inactive. Further, in assay [2], the potentiation was 22.5% (active).

As to `CCOC(=O)c1c(N)sc(C(C)=O)c1C`, the outcome in assay [1], in assay [2], in assay [3], in assay [4] and in assay [5] was inactive.

As to `CCOc1cccc(/C=N/NC(=O)C2CCCC2)c1O`, the result in assay [1], in assay [2], in assay [3], in assay [4] and in assay [5] was inactive.

For the molecule `COc1cc(NC(=S)N2CCC(C(O)(c3ccccc3)c3ccccc3)CC2)cc(OC)c1`, the result in assay [1], in assay [4] and in assay [5] was inactive. For the same molecule, the potentiation in assay [2] was 20.5% (active); in assay [3], 156% (active).

`O=C(CN(CCO)c1ccccc1)Nc1cccc(S(=O)(=O)N2CCCC2)c1`: the outcome in assay [1], in assay [3], in assay [4] and in assay [5] was inactive. Also, the potentiation in assay [2] was 22.5% (active).

With `Cn1cnc([N+](=O)[O-])c1S(=O)(=O)c1cccc(Cl)c1`, the result in assay [1], in assay [2], in assay [3], in assay [4] and in assay [5] was inactive.

Take `CCOC(=O)c1[nH]c2cc(OC)c(OC)cc2c1NC(=O)CN(C)C1CCCCC1`: the result in assay [1], in assay [3], in assay [4] and in assay [5] was inactive. Moreover, in assay [2], the potentiation is 18% (active).

Turning to `CN1CCN(C(c2ccc(Cl)cc2)c2cc(Cl)c3cccnc3c2O)CC1` (stereo not given), the outcome in assay [1], in assay [2], in assay [3], in assay [4] and in assay [5] was inactive.

`O=C(N/N=C/c1ccc(-c2ccccc2)o1)c1ccccc1O`: the result in assay [1], in assay [3], in assay [4] and in assay [5] was inactive. Moreover, the potentiation in assay [2] is 31% (active).

For `Cn1cccc1/C=N/n1c(-c2ccc(Cl)cc2Cl)n[nH]c1=S`, the outcome in assay [1], in assay [2], in assay [3], in assay [4] and in assay [5] was inactive.

For the molecule `CC12CCC(C(=O)N(CSC(=S)N/N=C\c3ccccc3)C1=O)C2(C)C` (stereo not given), the outcome in assay [1], in assay [3], in assay [4] and in assay [5] was inactive. Further, the potentiation in assay [2] is 33.5% (active).

As to `COC(=O)N/N=C/c1cc(C)n(-c2ccc(F)cc2)c1C`, the result in assay [1], in assay [2], in assay [3], in assay [4] and in assay [5] was inactive.

As to `OCCN1CCN(c2nc(-c3ccccc3)nc3c2oc2ccccc23)CC1`, the outcome in assay [1], in assay [2], in assay [3], in assay [4] and in assay [5] was inactive.

On to `CCOC(=O)c1c(C)[nH]sc1=S`, for which the outcome in assay [1], in assay [3], in assay [4] and in assay [5] was inactive. In assay [2], the potentiation was 18% (active).

Turning to `FC(F)(F)c1cccc(CN2CCC(c3cc(-c4cccs4)n[nH]3)CC2)c1`, the result in assay [1], in assay [2], in assay [3], in assay [4] and in assay [5] was inactive.

As to `Cc1[nH]nc(SCC(=O)N2CCCCC2)c1[N+](=O)[O-]`, the result in assay [1], in assay [2], in assay [3], in assay [4] and in assay [5] was inactive.

`Cc1cc(NC(=O)CSCC(=O)OC(C)C(=O)N(C)Cc2ccccc2)no1` (stereo not given): the outcome in assay [1], in assay [3], in assay [4] and in assay [5] was inactive. Further, the potentiation in assay [2] is 28% (active).

Regarding `O=C(c1ccc(-c2ccccc2)cc1)C1CCCN(C(=O)Cn2cncn2)C1` (stereo not given), the result in assay [1], in assay [2], in assay [3], in assay [4] and in assay [5] was inactive.

As for `COc1ccc(CCNC(=O)CCOc2cc(C)ccc2C)cc1OC`, the result in assay [1], in assay [2], in assay [3], in assay [4] and in assay [5] was inactive.

As to `Cc1cccc(C(=O)NN2C(=O)C3C(c4ccccc4)C=CC(c4ccccc4)C3C2=O)c1` (stereo not given), the outcome in assay [1], in assay [2], in assay [3], in assay [4] and in assay [5] was inactive.

Take `CCOC(=O)CSC(=S)NC(=O)c1ccc(OC)cc1`: the outcome in assay [1], in assay [4] and in assay [5] was inactive. The potentiation was 18.5% (active) in assay [2] and 147% (active) in assay [3].

For the molecule `CSc1nc(SCC(=O)O)c2sc3nc(-c4ccccc4)c4c(c3c2n1)CCC4`, the result in assay [1], in assay [3], in assay [4] and in assay [5] was inactive. Moreover, the potentiation in assay [2] is 30% (active).

Regarding `CC1(C)CC(N=c2cc(-c3ccccc3)oc3ccc(Cl)cc23)CC(C)(C)N1`, the result in assay [1], in assay [2], in assay [3], in assay [4] and in assay [5] was inactive.

With `CN1C(=O)c2ccc(NC(=O)c3c(F)c(F)c(F)c(F)c3F)cc2C1=O`, the result in assay [1], in assay [3], in assay [4] and in assay [5] was inactive. Besides, the potentiation in assay [2] is 25.5% (active).

`CC1=NOC(=O)/C1=C\c1ccc(-c2ccc(Cl)cc2Cl)o1`: the outcome in assay [1], in assay [2], in assay [3], in assay [4] and in assay [5] was inactive.

On to `O=C(CNc1ccc(Br)cc1)NNC1=NCCC1`, for which the result in assay [1], in assay [2], in assay [4] and in assay [5] was inactive. Moreover, the potentiation in assay [3] is 142% (active).

Take `S=C(NN=C1CCCCCC1)Nc1ccc(Cl)cc1`: the outcome in assay [1], in assay [2], in assay [3], in assay [4] and in assay [5] was inactive.

On to `Cc1nc(-c2ccc(NC(=O)Cc3ccccc3)cc2)cs1`, for which the result in assay [1], in assay [2], in assay [3], in assay [4] and in assay [5] was inactive.

With `Clc1ccc(C2=Nn3c(nnc3-c3n[nH]c4c3CCC4)SC2)cc1Cl`, the result in assay [1], in assay [2], in assay [3], in assay [4] and in assay [5] was inactive.
